Experimental findings from ChEMBL document CHEMBL1772995, “Targeting the c-Kit Promoter G-quadruplexes with 6-Substituted Indenoisoquinolines” (ACS Med Chem Lett, 2010) are described below.

In data set [1] the test system is Nucleic Acid. Put plainly: Binding affinity to human c-KIT1 (5'-FAM-GGGAGGGCGCTGGGAGGAGGG-TAMRA-3') DNA assessed as concentration required to cause half maximal change in melting temperature by FRET-melting assay (reference value: 54.4 degC). Format: nucleic-acid assay. The essentials: (§1)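 Dual FAM/TAMRA-labelled oligonucleotides diluted in 60 mM potassium cacodylate, pH 7.4, annealed at 400 nM (94 °C for 10 min, cooled to room temperature at 0.1 °C/min), then mixed 1:1 with ligand solution to 200 nM DNA final. Melting read with excitation at 483 nm and emission at 533 nm, in triplicate. ΔTm taken across a range of ligand concentrations, with the ligand level giving half-maximal ΔTm also derived.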

Data set [2] deals with Nucleic Acid. As to the kind of experiment: Binding affinity to human c-KIT1 (5'-FAM-GGGAGGGCGCTGGGAGGAGGG-TAMRA-3') DNA assessed as change in melting temperature at 1 uM by FRET-melting assay (reference value: 54.4 degC). It is filed as nucleic-acid assay. The essentials: as §1
For data set [3], the system named is Nucleic Acid. As to the kind of experiment: Binding affinity to human c-KIT2 (5'-FAM-GGGCGGGCGCGAGGGAGGGG-TAMRA-3') DNA assessed as change in melting temperature at 1 uM by FRET-melting assay (reference value: 72.7 degC). Format: nucleic-acid assay. The essentials: as §1
For data set [4], the system named is Nucleic Acid. As to the kind of experiment: Binding affinity to human c-KIT2 (5'-FAM-GGGCGGGCGCGAGGGAGGGG-TAMRA-3') DNA assessed as concentration required to cause half maximal change in melting temperature by FRET-melting assay (reference value: 72.7 degC). Format: nucleic-acid assay. In a few lines: as §1
Data set [5] relates to Nucleic Acid. Put plainly: Binding affinity to human telomeric (5'-FAM-GGGTTAGGGTTAGGGTTAGGG-TAMRA-3') DNA assessed as change in melting temperature at 1 uM by FRET-melting assay (reference value: 59.4 degC). It is filed as nucleic-acid assay. In a few lines: as §1
The subject of data set [6] is Nucleic Acid. Put plainly: Binding affinity to human telomeric (5'-FAM-GGGTTAGGGTTAGGGTTAGGG-TAMRA-3') DNA assessed as concentration required to cause half maximal change in melting temperature by FRET-melting assay (reference value: 59.4 degC). It is filed as nucleic-acid assay. The essentials: as §1
Data set [7] can be described thus: cells. It is filed as functional, cell-based. The following applies: Homo sapiens, GIST882, 96 h.
Data set [8] concerns HT-29. As to the kind of experiment: cells. The following applies: Homo sapiens, HT-29, 96 h. Format: functional, cell-based.
Data set [9] has as its system Nucleic Acid. Put plainly: Binding affinity to double stranded-DNA (50-FAM-TAT AGC TAT A-HEG-TAT AGC TAT A-TAMRA-30) assessed as concentration required to cause half maximal change in melting temperature by FRET-melting assay (reference value: 62.7 degC). Format: nucleic-acid assay. The essentials: as §1
Data set [10] deals with Nucleic Acid. Put plainly: Binding affinity to double stranded-DNA (50-FAM-TAT AGC TAT A-HEG-TAT AGC TAT A-TAMRA-30) assessed as change in melting temperature at 1 uM by FRET-melting assay (reference value: 62.7 degC). It is filed as nucleic-acid assay. The essentials:
as §1

A short description of data set [11]: Toxicity in human GIST882 cells expressing c-Kit at 20 uM after 24 hrs. It is filed as cell-based. As to conditions: gist882, 24 h.
Data set [12] addresses Mast/stem cell growth factor receptor Kit (Homo sapiens) (UniProt P10721). Put plainly: Inhibition of c-Kit mRNA expression in human GIST882 cells after 24 hrs by […] RT-PCR analysis. Format: functional, cell-based. In a few lines:
(§2)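 GIST882 cells grown in RPMI 1640 with 10% FBS. 1 × 10^6 cells seeded in T25 flasks and treated 24 h with 0.8, 4 or 20 μM ligand, or DMSO control. Total RNA extracted; cDNA made from 1 μg RNA with oligo dT (55 °C, 1 h). qPCR annealing at 64 °C, single amplicon checked by melt curve. KIT mRNA normalised to β-actin or YWHAZ and given as % of control. Two independent experiments, each in triplicate.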

Data set [13] shares this target. Put plainly: Inhibition of c-Kit mRNA expression in human GIST882 cells at 4 uM after 24 hrs by […] RT-PCR analysis relative to control. It is filed as functional, cell-based. The essentials: as §2
For data set [14] the target is unchanged. As to the kind of experiment: Inhibition of c-Kit protein expression in human GIST882 cells after 24 hrs by immunoblotting. Format: functional, cell-based. In a few lines: (§3)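 GIST882 cells (1 × 10^6 per T25 flask) treated 24 h with 0.8, 4 or 20 μM ligand, or DMSO control. Lysed in RIPA buffer with protease and phosphatase inhibitors; 10–20 μg protein run on 8–16% SDS-PAGE, transferred to nitrocellulose and probed with anti-KIT. β-actin used as loading control; enhanced-luminescence detection.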
On the technique in general: In western blotting, separated proteins are transferred to a membrane and probed.

Data set [15] has the same target. Put plainly: Inhibition of c-Kit mRNA expression in human GIST882 cells at 20 uM after 24 hrs by […] RT-PCR analysis relative to control. Format: functional, cell-based. In a few lines: as §2
Data set [16] has the same target. Put plainly: Inhibition of c-Kit protein expression in human GIST882 cells at 20 uM after 24 hrs by immunoblotting. Format: functional, cell-based. The essentials: as §3

SMILES strings stand for the structures. Where a name gives a salt, the structure may show the parent alone. The source made the active and inactive calls. The calls are words filed in the database; no cut-off is given here.

In general, IC50 refers to the midpoint of a concentration-inhibition curve. A higher IC50 goes with lower potency. A word on the inhibition: it is how much of the control response was suppressed.

Mast/stem cell growth factor receptor Kit (Homo sapiens), sequence (P10721 whole entry): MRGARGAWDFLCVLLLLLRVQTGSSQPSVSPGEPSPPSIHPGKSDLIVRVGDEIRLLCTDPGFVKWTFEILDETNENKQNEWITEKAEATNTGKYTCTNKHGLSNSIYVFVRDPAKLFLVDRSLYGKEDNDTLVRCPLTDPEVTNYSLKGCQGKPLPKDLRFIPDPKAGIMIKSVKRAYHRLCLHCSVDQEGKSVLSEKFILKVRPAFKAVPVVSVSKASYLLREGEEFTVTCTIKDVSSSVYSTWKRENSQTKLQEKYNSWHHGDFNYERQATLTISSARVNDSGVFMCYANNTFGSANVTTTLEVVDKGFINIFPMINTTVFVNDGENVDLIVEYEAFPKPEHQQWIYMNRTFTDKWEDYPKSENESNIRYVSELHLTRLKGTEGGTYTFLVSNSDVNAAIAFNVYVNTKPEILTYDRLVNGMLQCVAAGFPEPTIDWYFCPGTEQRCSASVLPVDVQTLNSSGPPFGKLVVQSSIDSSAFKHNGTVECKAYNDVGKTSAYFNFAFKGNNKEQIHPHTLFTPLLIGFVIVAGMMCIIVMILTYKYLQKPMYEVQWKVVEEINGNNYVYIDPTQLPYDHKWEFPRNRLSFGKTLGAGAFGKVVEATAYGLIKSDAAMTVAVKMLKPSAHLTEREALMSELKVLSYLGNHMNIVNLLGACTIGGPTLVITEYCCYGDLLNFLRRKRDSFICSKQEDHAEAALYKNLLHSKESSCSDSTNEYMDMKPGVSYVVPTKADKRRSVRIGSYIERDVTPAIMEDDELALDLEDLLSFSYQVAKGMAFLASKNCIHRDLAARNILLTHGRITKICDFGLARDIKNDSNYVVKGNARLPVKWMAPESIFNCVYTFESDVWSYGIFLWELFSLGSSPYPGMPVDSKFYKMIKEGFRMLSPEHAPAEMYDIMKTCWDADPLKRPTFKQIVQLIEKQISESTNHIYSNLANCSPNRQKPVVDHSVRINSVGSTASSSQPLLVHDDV

Take `CN1CCN(CCCn2c3c(c4ccccc4c2=O)C(=O)c2ccccc2-3)CC1`: the Activity in data set [1] was 0.59 µM; in [4], 0.84 µM; in data set [6] it was 0.98 µM; in data set [9] it was greater than 10 µM. Besides, the deltaTm in data set [2] turned out to be 25.9 K; in [3], 12.2 K; in data set [5], 17.6 K; in data set [10], 1.7 K. Moreover, the IC50 in data set [7] turned out to be 13.9 µM; in data set [8] it was 700 nM.

As for `O=C1c2ccccc2-c2c1c1ccccc1c(=O)n2CCCn1ccnc1`, the Activity in data set [1] was greater than 10 µM; in [4], 0.62 µM; in [6], greater than 10 µM; in data set [9], greater than 10 µM. In addition, the deltaTm in data set [2] came out at 11.7 K; in data set [3], 13.2 K; in data set [5] it was 6.3 K; in [10], 0 K. Further, the concentration for half-maximal inhibition (IC50) in [7] was 23 µM; in [8], 2200 nM.

As for `Cc1ccc(NC(=O)c2ccc(CN3CCN(C)CC3)cc2)cc1Nc1nccc(-c2cccnc2)n1` [IMATINIB MESYLATE], the 50% inhibitory concentration (IC50) in data set [7] turned out to be 1.7 µM.

On to `O=C1c2ccccc2-c2c1c1ccccc1c(=O)n2CCCN1CCOCC1`, for which the Activity in [1] was 8.9 µM; in data set [4], 4.4 µM; in [6], greater than 10 µM; in [9], greater than 10 µM. In addition, the deltaTm in data set [2] is 8.7 K; in data set [3], 3.9 K; in [5] it was 4.8 K; in data set [10], 0.6 K. Moreover, the IC50 was greater than 50 µM in data set [7] and greater than 50000 nM in [8].

With `CN(C)CCCn1c2c(c3ccccc3c1=O)C(=O)c1ccccc1-2.Cl`, the Activity entry in data set [11] is “Toxic”; in data set [1] it was 0.95 µM; in data set [4] it was 0.69 µM; in data set [6] it was 1.6 µM; in data set [9] it was greater than 10 µM. Besides, the deltaTm in data set [2] came to 20.1 K; in data set [3], 13 K; in data set [5], 13 K; in [10], 3.9 K. The half-maximal inhibitory concentration (IC50) in data set [7] amounted to 4.1 µM; in data set [8] it was 300 nM. In addition, the inhibition result in data set [12] is “Dose-dependent effect”; in [13] it was 67%; in data set [14], “Dose-dependent effect”; in data set [15], 89%. Besides, the inhibition entry in data set [16] was “Active”.

Turning to `O=C1c2ccccc2-c2c1c1ccccc1c(=O)n2CCCN1CCCC1`, the Activity in [1] worked out at 0.93 µM; in [4] it was 0.72 µM; in [6], 1.63 µM; in data set [9], 9 µM. For the same compound, the deltaTm in data set [2] was determined as 23.7 K; in data set [3] it was 14.4 K; in data set [5] it was 14.4 K; in [10], 4 K. The IC50 in data set [7] came to 5 µM; in [8] it was 400 nM.
